Reference: ChEMBL document CHEMBL1148634 (J Med Chem, 2006)
Calls of active or inactive are those of the source. No cut-off for these calls is given here.

Assays:
[1] = target: T1, Melatonin receptor type 1A (Homo sapiens, UniProt P48039); test: Displacement of 2-[125I]iodomelatonin from human recombinant MT1 receptor expressed in NIH3T3 cells; assay type: cell-based
[2] = target: T2, Melatonin receptor type 1B (Homo sapiens, UniProt P49286); test: Displacement of 2-[125I]iodomelatonin from human recombinant MT2 receptor expressed in NIH3T3 cells; assay type: cell-based
T2 sequence (P49286 whole entry): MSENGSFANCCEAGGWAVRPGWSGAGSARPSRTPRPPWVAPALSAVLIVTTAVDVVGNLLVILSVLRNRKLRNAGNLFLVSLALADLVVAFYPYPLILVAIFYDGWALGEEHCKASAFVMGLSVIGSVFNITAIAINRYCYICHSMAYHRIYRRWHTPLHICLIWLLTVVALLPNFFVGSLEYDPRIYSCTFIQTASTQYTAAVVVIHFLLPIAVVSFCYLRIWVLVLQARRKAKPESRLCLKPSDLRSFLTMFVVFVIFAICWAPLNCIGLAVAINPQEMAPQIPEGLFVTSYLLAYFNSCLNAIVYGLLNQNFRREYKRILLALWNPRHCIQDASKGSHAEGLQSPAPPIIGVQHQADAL

[3] = tested on: Melanophore; test: Antagonist activity in Xenopus laevis melanophore assessed as potency for pigment aggregation; assay type: functional, cell-based
Outline: (§1)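 Antagonism of the pigment aggregation response was tested on a clonal Xenopus laevis melanophore line.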

[4] = tested on: Melanophore; test: Agonist activity in Xenopus laevis melanophore assessed as potency for pigment aggregation; assay type: functional, cell-based
Outline: (§2)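 A clonal Xenopus laevis melanophore line was grown in 96-well plates, and medium was switched to 0.7 × L-15 18 h before testing. Initial absorbance at 630 nm was read, analogue was added, and final absorbance was read after 60 min. Response was the fractional change 1 − (Af/Ai).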

[5] = tested on: Melanophore; test: Antagonist activity in Xenopus laevis melanophore assessed as potency for pigment aggregation at 10 uM; assay type: functional, cell-based; outline: as §1
[6] = tested on: Melanophore; test: Agonist activity in Xenopus laevis melanophore assessed as potency for pigment aggregation at 10 uM; assay type: functional, cell-based; outline: as §2
[7] = target: T3, Melatonin receptor type 1B (Homo sapiens) (UniProt P49286); test: Activity at MT2 receptor expressed in NIH3T3 cells assessed as inhibition of forskolin-stimulated cAMP synthesis; assay type: functional, cell-based; conditions: filed as agonist
T3 sequence (whole entry): T2 sequence (P49286 whole entry)
Outline: (§3)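 NIH 3T3 cells stably expressing cloned human MT1 or MT2 receptors were pretreated with IBMX (25 µM, 10 min), then given forskolin (1 µM, 10 min) with or without test agent. Cyclic AMP was measured in duplicate by radioimmunoassay for each cell sample. Data are mean ± SEM of quadruplicate cell samples.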

[8] = target: T1, Melatonin receptor type 1A; test: Activity at MT1 receptor expressed in NIH3T3 cells assessed as inhibition of forskolin-stimulated cAMP synthesis; assay type: functional, cell-based; conditions: filed as agonist; outline: as §3
[9] = target: T1, Melatonin receptor type 1A; test: Activity at MT1 receptor expressed in NIH3T3 cells assessed as inhibition of […] cAMP synthesis; assay type: functional, cell-based; conditions: filed as antagonist
Outline: (§4)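 Antagonism was tested in NIH 3T3 cells expressing human MT1. […] Cyclic AMP was measured in duplicate by radioimmunoassay. Data are mean ± SEM of quadruplicate cell samples.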

[10] = tested on: Melanophore; test: Potency for pigment aggregation in Xenopus laevis melanophore at 10 uM relative to melatonin; assay type: functional
[11] = target: T1, Melatonin receptor type 1A; test: Activity at MT1 receptor expressed in NIH3T3 cells assessed as inhibition of forskolin-stimulated cAMP synthesis at 1 uM; assay type: functional, cell-based; outline: as §3
[12] = target: T1, Melatonin receptor type 1A; test: Activity at MT1 receptor expressed in NIH3T3 cells assessed as inhibition of […] cAMP synthesis at 10 uM; assay type: functional, cell-based; conditions: filed as antagonist; outline: as §4
[13] = target: T1, Melatonin receptor type 1A; test: Activity at MT1 receptor expressed in NIH3T3 cells assessed as inhibition of forskolin-stimulated cAMP synthesis at 10 uM; assay type: functional, cell-based; outline: as §3
[14] = Xenopus laevis, Melanophore, read-out: EC50

T1 sequence (P48039 whole entry): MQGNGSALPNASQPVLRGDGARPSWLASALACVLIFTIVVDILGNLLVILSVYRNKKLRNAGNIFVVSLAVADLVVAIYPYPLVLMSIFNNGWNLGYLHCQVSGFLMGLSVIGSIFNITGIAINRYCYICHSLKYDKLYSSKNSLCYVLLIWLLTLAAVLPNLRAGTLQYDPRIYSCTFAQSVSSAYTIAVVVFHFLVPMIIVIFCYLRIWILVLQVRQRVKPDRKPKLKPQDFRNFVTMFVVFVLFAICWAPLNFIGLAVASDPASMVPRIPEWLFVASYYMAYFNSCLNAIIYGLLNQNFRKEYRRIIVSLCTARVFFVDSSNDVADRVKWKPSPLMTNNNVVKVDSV

Row | SMILES | Ki [1] [nM] | Ki [2] [nM] | IC50 [3] [nM] | Activity [5] | EC50 [4, 14] [nM] | further results
1 | CCCC(=O)NCC1(c2cn(C)c3ccccc23)CCC1 | 724 | 1740 | 3030 |  |  | EC50 ([4]; melanophore): Not Active
2 | COc1ccc2c(c1)c(C(C)CNC(C)=O)cn2C (stereo in doubt; 6a) [listing 1 of 2 here] |  |  |  | inactive |  | 
3 | COc1ccc2[nH]cc(C3(CNC(=O)C4CC4)CCC3)c2c1 | 57.8 | 28.9 | 2500 |  |  | Activity [6]: inactive
4 | CCCC(=O)NCC1(c2c[nH]c3ccc(OC)cc23)CCC1 | 116 | 57.4 |  | inactive | 2.56 | Activity [7]: Agonist; Activity [8]: Agonist
5 | COc1ccc2[nH]cc(C3(CNC(C)=O)CCC3)c2c1 | 8.2 | 3.3 |  | inactive | 1.67 | 
6 | COc1ccc2c(c1)c(C(C)(C)CNC(C)=O)cn2C | 11.5 | 1.29 |  | inactive | 6.31 | 
7 | COc1ccc2[nH]cc(C(C)CNC(C)=O)c2c1 (configuration not stated) | 1.67 | 2.94 |  | inactive | 0.049 | 
8 | CCC(=O)NCC1(c2cn(C)c3ccccc23)CCC1 | 1510 | 1050 | 1150 |  |  | EC50 ([4]; melanophore): Not Active
9 | COc1ccc2c(c1)c(C(C)CNC(C)=O)cn2C (stereo in doubt; (-)6a) [listing 1 of 2 here] |  |  |  | inactive |  | 
10 | CCCC(=O)NCC1(c2cn(C)c3ccc(OC)cc23)CCC1 | 10.6 | 0.86 |  | inactive | 2 | Activity [9]: Antagonist; Activity [10]: 92%; Activity [11]: inactive
11 | CCC(=O)NCC1(c2cn(C)c3ccc(OC)cc23)CC1 | 86 | 39 |  | inactive | 6.8 | 
12 | CCC(=O)NCC(C)(C)c1cn(C)c2ccc(OC)cc12 | 6.03 | 1.15 |  | inactive | 1.26 | 
13 | COc1ccc2[nH]cc(CCNC(C)=O)c2c1 [MELATONIN] |  |  |  | inactive | 0.063 | 
14 | COc1ccc2c(c1)c(C(C)(C)CNC(=O)C1CCC1)cn2C | 170 | 33.1 |  | inactive | 57.5 | 
15 | CCC(=O)NCC1(c2cn(C)c3ccc(OC)cc23)CCCC1 | 302 | 102 | 811 |  |  | Activity [6]: inactive
16 | COc1ccc2c(c1)c(C(C)CNC(C)=O)cn2C (single isomer, unassigned; (+)) [listing 1 of 2 here] |  | 0.5 |  |  |  | EC50 ([4]; melanophore, read-out: EC50): 0.98 nM
17 | CCCC(=O)NCC1(c2cn(C)c3ccc(OC)cc23)CCCC1 | 589 | 85.1 | 1640 |  |  | Activity [12]: Antagonist; Activity [13]: inactive; Activity [6]: inactive
18 | CCC(=O)NCC1(c2c[nH]c3ccc(OC)cc23)CCC1 | 65.7 | 32 |  | inactive | 0.99 | 
19 | COc1ccc2c(c1)c(C(C)CNC(C)=O)cn2C (stereo in doubt; (-)6a) [listing 2 of 2 here] |  | 0.27 |  |  |  | EC50 ([4]; melanophore, read-out: EC50): 10.8 nM

Row | SMILES | Ki [1] [nM] | Ki [2] [nM] | IC50 [3] [nM] | Activity [5] | EC50 [4, 14] [nM] | further results
20 | COc1ccc2c(c1)c(C1(CNC(C)=O)CCC1)cn2C | 483 | 72 | 637 |  | 1010 | Activity [10]: 8%
21 | COc1ccc2c(c1)c(C1(CNC(=O)C3CCC3)CCC1)cn2C | 714 | 3770 | > 10000 |  |  | EC50 ([4]; melanophore): Not Active; Activity [6]: inactive
22 | Cn1cc(C2(CNC(=O)C3CC3)CCC2)c2ccccc21 | 617 | 1440 | 3440 |  |  | EC50 ([4]; melanophore): Not Active
23 | COc1ccc2c(c1)c(C(C)CNC(C)=O)cn2C (single isomer, unassigned; (+)) [listing 2 of 2 here] |  |  |  | inactive |  | 
24 | COc1ccc2c(c1)c(C(C)CNC(C)=O)cn2C (stereo in doubt; 6a) [listing 2 of 2 here] |  | 0.41 |  |  |  | EC50 ([4]; melanophore, read-out: EC50): 1.72 nM
25 | CCC(=O)NCC(C)c1cn(C)c2ccc(OC)cc12 (configuration not stated) | 4.9 | 1.02 |  | inactive | 3.72 | 
26 | CCCC(=O)NCC(C)(C)c1cn(C)c2ccc(OC)cc12 | 8.51 | 0.74 |  | inactive | 1 | Activity [7]: Agonist; Activity [8]: Agonist
27 | COc1ccc2c(c1)c(C1(CNC(C)=O)CCCC1)cn2C | 148 | 66.1 | 628 |  |  | Activity [6]: inactive
28 | COc1ccc2c(c1)c(C1(CNC(C)=O)CC1)cn2C | 176 | 90 |  | inactive | 10.5 | 
29 | COc1ccc2[nH]cc(C3(CNC(=O)C4CCC4)CCC3)c2c1 | 493 | 62.2 | > 10000 |  |  | Activity [6]: inactive
30 | COc1ccc2c(c1)c(C1(CNC(=O)C3CC3)CCC1)cn2C | 307 | 138 | 2070 |  |  | Activity [6]: inactive
31 | CC(=O)NCC1(c2cn(C)c3ccccc23)CCC1 | 2190 | 1260 | 1250 |  |  | EC50 ([4]; melanophore): Not Active
32 | CCC(=O)NCC1(c2cn(C)c3ccc(OC)cc23)CCC1 | 34 | 4.4 | 826 |  | 980 | Activity [10]: 20%
33 | CCCC(=O)NCC1(c2cn(C)c3ccc(OC)cc23)CC1 | 212 | 7.5 |  | inactive | 1.7 | Activity [7]: Agonist; Activity [8]: Agonist
34 | COc1ccc2c(c1)c(C1(CNC(=O)C3CC3)CCCC1)cn2C | 468 | 257 | 1180 |  |  | Activity [6]: inactive
35 | COc1ccc2[nH]cc(C(C)(C)CNC(C)=O)c2c1 | 1.12 | 2.75 |  | inactive | 0.0072 | Activity [7]: Agonist; Activity [8]: Agonist
36 | CCCC(=O)NCC(C)c1cn(C)c2ccc(OC)cc12 (configuration not stated) | 4.27 | 0.47 |  | inactive | 1 | 
37 | COc1ccc2c(c1)c(C1(CNC(=O)C3CCC3)CCCC1)cn2C | 479 | 407 | 1770 |  |  | Activity [6]: inactive
